Reference: ChEMBL document CHEMBL1153413, “Pyranonaphthoquinone lactones: a new class of AKT selective kinase inhibitors alkylate a regulatory loop cysteine” (J Med Chem, 2009)
Blank lines part the entries; values can stand above or below the compound they belong to. Activity calls are given as the source filed them. The rule behind the calls is not given here.

Experiments:
[1] = target: T1, RAC-alpha serine/threonine-protein kinase (Homo sapiens, UniProt P31749); assay: Inhibition of AKT at < 10 uM
T1 sequence (P31749 whole entry): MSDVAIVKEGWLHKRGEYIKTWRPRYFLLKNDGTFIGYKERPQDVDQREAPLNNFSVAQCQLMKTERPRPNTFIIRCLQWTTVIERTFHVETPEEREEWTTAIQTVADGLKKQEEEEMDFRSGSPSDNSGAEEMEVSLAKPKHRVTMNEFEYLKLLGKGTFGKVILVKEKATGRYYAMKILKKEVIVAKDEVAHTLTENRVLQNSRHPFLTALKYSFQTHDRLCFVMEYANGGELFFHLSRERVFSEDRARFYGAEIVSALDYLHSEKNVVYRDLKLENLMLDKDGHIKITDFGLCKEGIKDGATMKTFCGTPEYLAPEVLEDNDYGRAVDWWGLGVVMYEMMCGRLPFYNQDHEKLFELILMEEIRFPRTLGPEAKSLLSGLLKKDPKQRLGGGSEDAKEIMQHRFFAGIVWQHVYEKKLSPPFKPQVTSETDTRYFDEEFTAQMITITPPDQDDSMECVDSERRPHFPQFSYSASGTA

[2] = target: T1, RAC-alpha serine/threonine-protein kinase; assay: Inhibition of AKT
[3] = Cytotoxicity against human MDA468 cells expressing AKT; format: functional, cell-based, MDA-MB-468
[4] = target: RAC-alpha serine/threonine-protein kinase (Homo sapiens, UniProt P31749, C310A); assay: Inhibition of AKT C310A mutant
Chain of RAC-alpha serine/threonine-protein kinase (Homo sapiens, UniProt P31749, C310A) (P31749 whole entry C310A): as the sequence (P31749 whole entry) above, with C310A counted along it

[5] = target: RAC-alpha serine/threonine-protein kinase (Homo sapiens, UniProt P31749, C296A); assay: Inhibition of AKT C296A mutant
Chain of RAC-alpha serine/threonine-protein kinase (Homo sapiens, UniProt P31749, C296A) (P31749 whole entry C296A): as the sequence (P31749 whole entry) above, with C296A counted along it

[6] = system: RAC-alpha serine/threonine-protein kinase (Homo sapiens), P31749 [C296A,C310A]; assay: Inhibition of AKT C296A/C310A mutant up to 40 uM
Chain of RAC-alpha serine/threonine-protein kinase (Homo sapiens), P31749 [C296A,C310A] (P31749 whole entry C296A/C310A): as the sequence (P31749 whole entry) above, with C296A, C310A counted along it

[7] = target: Tyrosine-protein kinase ABL1 (Homo sapiens) (UniProt P00519); assay: Inhibition of ABL1 at 1 uM
Outline: (§1)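 Single-concentration (1 µM) selectivity screen run as an outsourced commercial panel of 45 kinases.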

[8] = target: T1, RAC-alpha serine/threonine-protein kinase; assay: Inhibition of AKT1 at 1 uM; outline: as §1
[9] = target: RAC-beta serine/threonine-protein kinase (Homo sapiens) (UniProt P31751); assay: Inhibition of AKT2 at 1 uM; outline: as §1
Chain of RAC-beta serine/threonine-protein kinase (Homo sapiens) (P31751 whole entry): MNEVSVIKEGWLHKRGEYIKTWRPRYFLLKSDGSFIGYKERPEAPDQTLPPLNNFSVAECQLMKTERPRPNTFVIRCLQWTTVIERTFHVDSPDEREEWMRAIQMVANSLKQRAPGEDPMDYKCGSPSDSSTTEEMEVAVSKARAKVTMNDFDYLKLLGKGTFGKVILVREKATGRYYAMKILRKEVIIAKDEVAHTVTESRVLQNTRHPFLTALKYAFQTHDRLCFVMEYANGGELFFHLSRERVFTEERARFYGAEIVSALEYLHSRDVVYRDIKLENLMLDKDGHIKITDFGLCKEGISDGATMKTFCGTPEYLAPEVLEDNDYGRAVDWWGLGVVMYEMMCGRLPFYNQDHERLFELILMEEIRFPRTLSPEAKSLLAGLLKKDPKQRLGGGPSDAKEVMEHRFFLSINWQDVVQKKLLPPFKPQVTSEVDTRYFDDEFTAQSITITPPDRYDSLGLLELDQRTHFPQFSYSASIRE

[10] = target: Tyrosine-protein kinase BTK (Homo sapiens) (UniProt Q06187); assay: Inhibition of BTK at 1 uM; outline: as §1
[11] = target: Cyclin-dependent kinase 1/cyclin B1 (Homo sapiens) (UniProt P06493+P14635); assay: Inhibition of CDK1/cyclin B at 1 uM; format: protein-complex assay; outline: as §1
[12] = target: Cyclin-dependent kinase 2 (Homo sapiens) (UniProt P24941); assay: Inhibition of CDK2/cyclin A at 1 uM; outline: as §1
[13] = target: Serine/threonine-protein kinase Chk1 (Homo sapiens) (UniProt O14757); assay: Inhibition of CHEK1 at 1 uM; outline: as §1
[14] = target: Macrophage colony-stimulating factor 1 receptor (Homo sapiens) (UniProt P07333); assay: Inhibition of CSF1R at 1 uM; outline: as §1
[15] = target: Tyrosine-protein kinase CSK (Homo sapiens) (UniProt P41240); assay: Inhibition of CSK at 1 uM; outline: as §1
[16] = target: Epidermal growth factor receptor (Homo sapiens) (UniProt P00533); assay: Inhibition of EGFR at 1 uM; outline: as §1
[17] = target: Receptor tyrosine-protein kinase erbB-4 (Homo sapiens) (UniProt Q15303); assay: Inhibition of ERBB4 at 1 uM; outline: as §1
[18] = target: Fibroblast growth factor receptor 1 (Homo sapiens) (UniProt P11362); assay: Inhibition of FGFR1 at 1 uM; outline: as §1
[19] = target: Vascular endothelial growth factor receptor 1 (Homo sapiens) (UniProt P17948); assay: Inhibition of FLT1 at 1 uM; outline: as §1
[20] = target: Receptor-type tyrosine-protein kinase FLT3 (Homo sapiens) (UniProt P36888); assay: Inhibition of FLT3 at 1 uM; outline: as §1
[21] = target: Tyrosine-protein kinase Fyn (Homo sapiens) (UniProt P06241); assay: Inhibition of FYN at 1 uM; outline: as §1
[22] = target: Insulin-like growth factor 1 receptor (Homo sapiens) (UniProt P08069); assay: Inhibition of IGF1R at 1 uM; outline: as §1
[23] = target: Inhibitor of nuclear factor kappa-B kinase subunit beta (Homo sapiens) (UniProt O14920); assay: Inhibition of IKBKB at 1 uM; outline: as §1
[24] = target: Insulin receptor (Homo sapiens) (UniProt P06213); assay: Inhibition of INSR at 1 uM; outline: as §1
[25] = target: Vascular endothelial growth factor receptor 2 (Homo sapiens) (UniProt P35968); assay: Inhibition of KDR at 1 uM; outline: as §1
Chain of Vascular endothelial growth factor receptor 2 (Homo sapiens) (P35968 whole entry): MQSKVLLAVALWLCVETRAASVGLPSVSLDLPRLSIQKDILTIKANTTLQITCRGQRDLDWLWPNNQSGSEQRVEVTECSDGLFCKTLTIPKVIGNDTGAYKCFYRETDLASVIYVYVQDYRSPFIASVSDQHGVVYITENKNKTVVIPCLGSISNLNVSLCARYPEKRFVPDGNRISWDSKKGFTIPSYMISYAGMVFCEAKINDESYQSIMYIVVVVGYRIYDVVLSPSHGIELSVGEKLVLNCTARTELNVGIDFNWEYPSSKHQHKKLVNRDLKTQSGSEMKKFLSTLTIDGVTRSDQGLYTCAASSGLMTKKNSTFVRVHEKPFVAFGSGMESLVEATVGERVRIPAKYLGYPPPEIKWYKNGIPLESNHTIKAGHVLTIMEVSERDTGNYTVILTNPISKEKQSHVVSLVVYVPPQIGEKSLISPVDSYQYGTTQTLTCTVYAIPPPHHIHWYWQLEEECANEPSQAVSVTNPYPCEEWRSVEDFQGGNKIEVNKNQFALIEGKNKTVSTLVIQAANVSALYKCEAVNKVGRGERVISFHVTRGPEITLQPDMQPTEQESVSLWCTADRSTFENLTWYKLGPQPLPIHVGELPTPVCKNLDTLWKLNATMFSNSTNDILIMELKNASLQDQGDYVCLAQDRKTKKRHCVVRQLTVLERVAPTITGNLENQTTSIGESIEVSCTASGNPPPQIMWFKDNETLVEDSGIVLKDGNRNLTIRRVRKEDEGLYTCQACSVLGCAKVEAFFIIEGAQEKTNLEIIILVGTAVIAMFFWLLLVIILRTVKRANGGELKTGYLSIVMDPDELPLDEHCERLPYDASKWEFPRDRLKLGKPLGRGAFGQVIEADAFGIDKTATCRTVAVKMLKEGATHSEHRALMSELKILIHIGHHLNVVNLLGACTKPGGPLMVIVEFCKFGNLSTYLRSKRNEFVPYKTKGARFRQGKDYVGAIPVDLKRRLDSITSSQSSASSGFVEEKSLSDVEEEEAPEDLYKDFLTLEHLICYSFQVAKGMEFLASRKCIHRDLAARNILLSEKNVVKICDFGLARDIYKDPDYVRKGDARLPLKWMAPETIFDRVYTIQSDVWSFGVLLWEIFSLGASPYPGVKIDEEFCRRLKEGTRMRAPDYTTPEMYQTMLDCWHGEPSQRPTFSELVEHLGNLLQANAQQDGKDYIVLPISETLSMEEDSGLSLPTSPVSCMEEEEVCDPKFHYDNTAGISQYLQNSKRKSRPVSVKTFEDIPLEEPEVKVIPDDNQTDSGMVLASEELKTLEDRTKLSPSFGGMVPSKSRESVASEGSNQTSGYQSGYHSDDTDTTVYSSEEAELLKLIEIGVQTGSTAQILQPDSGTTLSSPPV

[26] = target: Tyrosine-protein kinase Lck (Homo sapiens) (UniProt P06239); assay: Inhibition of LCK at 1 uM; outline: as §1
[27] = target: Dual specificity mitogen-activated protein kinase kinase 1 (Homo sapiens) (UniProt Q02750); assay: Inhibition of MAP2K1 at 1 uM; outline: as §1
[28] = target: Mitogen-activated protein kinase kinase kinase kinase 5 (Homo sapiens) (UniProt Q9Y4K4); assay: Inhibition of MAP4K5 at 1 uM; outline: as §1
[29] = target: Mitogen-activated protein kinase 1 (Homo sapiens) (UniProt P28482); assay: Inhibition of MAPK1 at 1 uM; outline: as §1
[30] = target: Mitogen-activated protein kinase 14 (Homo sapiens) (UniProt Q16539); assay: Inhibition of MAPK14 at 1 uM; outline: as §1
Chain of Mitogen-activated protein kinase 14 (Homo sapiens) (Q16539 whole entry): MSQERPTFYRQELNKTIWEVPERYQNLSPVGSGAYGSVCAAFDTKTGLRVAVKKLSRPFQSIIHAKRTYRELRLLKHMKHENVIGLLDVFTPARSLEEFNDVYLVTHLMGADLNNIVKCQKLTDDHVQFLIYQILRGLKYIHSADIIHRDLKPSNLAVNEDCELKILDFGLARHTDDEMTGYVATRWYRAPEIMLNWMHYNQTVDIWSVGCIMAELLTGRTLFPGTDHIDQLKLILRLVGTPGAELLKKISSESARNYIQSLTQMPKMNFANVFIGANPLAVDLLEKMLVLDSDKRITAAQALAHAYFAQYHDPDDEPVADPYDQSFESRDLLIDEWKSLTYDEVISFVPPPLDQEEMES

[31] = target: Mitogen-activated protein kinase 3 (Homo sapiens) (UniProt P27361); assay: Inhibition of MAPK3 at 1 uM; outline: as §1
[32] = target: Hepatocyte growth factor receptor (Homo sapiens) (UniProt P08581); assay: Inhibition of MET at 1 uM; outline: as §1
[33] = target: Serine/threonine-protein kinase Nek2 (Homo sapiens) (UniProt P51955); assay: Inhibition of NEK2 at 1 uM; outline: as §1
[34] = target: High affinity nerve growth factor receptor (Homo sapiens) (UniProt P04629); assay: Inhibition of NTRK1 at 1 uM; outline: as §1
[35] = target: Platelet-derived growth factor receptor alpha (Homo sapiens) (UniProt P16234); assay: Inhibition of PDGFRA at 1 uM; outline: as §1
[36] = target: Platelet-derived growth factor receptor beta (Homo sapiens) (UniProt P09619); assay: Inhibition of PDGFRB at 1 uM; outline: as §1
[37] = target: Serine/threonine-protein kinase PLK1 (Homo sapiens) (UniProt P53350); assay: Inhibition of PLK1 at 1 uM; outline: as §1
[38] = target: cAMP-dependent protein kinase catalytic subunit alpha (Homo sapiens) (UniProt P17612); assay: Inhibition of PRKACA at 1 uM; outline: as §1
[39] = target: Protein kinase C alpha type (Homo sapiens) (UniProt P17252); assay: Inhibition of PRKCA at 1 uM; outline: as §1
[40] = target: Protein kinase C theta type (Homo sapiens) (UniProt Q04759); assay: Inhibition of PRKCQ at 1 uM; outline: as §1
[41] = target: Focal adhesion kinase 1 (Homo sapiens) (UniProt Q05397); assay: Inhibition of PTK2 at 1 uM; outline: as §1
[42] = target: Rho-associated protein kinase 1 (Homo sapiens) (UniProt Q13464); assay: Inhibition of ROCK1 at 1 uM; outline: as §1
[43] = target: Ribosomal protein S6 kinase beta-1 (Homo sapiens) (UniProt P23443); assay: Inhibition of RPS6KB1 at 1 uM; outline: as §1
Chain of Ribosomal protein S6 kinase beta-1 (Homo sapiens) (P23443 whole entry, looked up): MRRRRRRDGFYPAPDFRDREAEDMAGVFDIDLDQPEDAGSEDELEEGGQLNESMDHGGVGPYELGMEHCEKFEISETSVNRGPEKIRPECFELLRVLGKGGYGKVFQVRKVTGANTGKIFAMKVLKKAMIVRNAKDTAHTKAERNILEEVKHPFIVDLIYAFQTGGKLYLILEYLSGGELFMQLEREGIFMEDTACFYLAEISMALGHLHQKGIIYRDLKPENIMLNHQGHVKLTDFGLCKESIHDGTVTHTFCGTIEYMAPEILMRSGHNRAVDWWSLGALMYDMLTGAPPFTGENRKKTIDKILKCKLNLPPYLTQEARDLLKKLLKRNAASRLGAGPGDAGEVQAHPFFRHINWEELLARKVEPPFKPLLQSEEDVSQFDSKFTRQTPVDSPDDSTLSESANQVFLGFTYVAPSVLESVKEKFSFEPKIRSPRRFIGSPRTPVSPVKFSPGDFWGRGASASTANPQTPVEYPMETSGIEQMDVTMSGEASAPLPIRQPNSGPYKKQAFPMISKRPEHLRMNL

[44] = target: Serine/threonine-protein kinase Sgk1 (Homo sapiens) (UniProt O00141); assay: Inhibition of SGK at 1 uM; outline: as §1
[45] = target: Proto-oncogene tyrosine-protein kinase Src (Homo sapiens) (UniProt P12931); assay: Inhibition of SRC at 1 uM; outline: as §1
Chain of Proto-oncogene tyrosine-protein kinase Src (Homo sapiens) (P12931 2-536 limits assumed): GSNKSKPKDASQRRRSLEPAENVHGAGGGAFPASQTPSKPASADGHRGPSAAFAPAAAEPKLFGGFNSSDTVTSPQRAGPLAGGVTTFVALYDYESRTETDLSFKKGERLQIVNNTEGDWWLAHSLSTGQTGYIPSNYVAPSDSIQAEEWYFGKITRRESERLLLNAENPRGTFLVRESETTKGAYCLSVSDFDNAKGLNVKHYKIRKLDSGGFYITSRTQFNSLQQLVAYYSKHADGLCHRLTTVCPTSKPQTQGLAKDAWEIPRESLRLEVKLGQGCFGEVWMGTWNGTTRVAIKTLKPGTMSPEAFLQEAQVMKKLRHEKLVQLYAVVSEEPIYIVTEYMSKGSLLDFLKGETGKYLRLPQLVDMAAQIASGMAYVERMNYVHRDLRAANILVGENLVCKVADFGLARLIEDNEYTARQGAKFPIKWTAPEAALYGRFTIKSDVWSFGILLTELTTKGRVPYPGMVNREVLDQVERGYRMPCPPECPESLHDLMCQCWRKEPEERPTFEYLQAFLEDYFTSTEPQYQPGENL

[46] = target: Aurora kinase A (Homo sapiens) (UniProt O14965); assay: Inhibition of STK6 at 1 uM; outline: as §1
[47] = target: Tyrosine-protein kinase SYK (Homo sapiens) (UniProt P43405); assay: Inhibition of SYK at 1 uM; outline: as §1
[48] = target: Tyrosine-protein kinase Yes (Homo sapiens) (UniProt P07947); assay: Inhibition of YES1 at 1 uM; outline: as §1
[49] = target: Ephrin type-A receptor 1 (Homo sapiens) (UniProt P21709); assay: Inhibition of EPHA1 at 1 uM; outline: as §1
Chain of Ephrin type-A receptor 1 (Homo sapiens) (P21709 whole entry): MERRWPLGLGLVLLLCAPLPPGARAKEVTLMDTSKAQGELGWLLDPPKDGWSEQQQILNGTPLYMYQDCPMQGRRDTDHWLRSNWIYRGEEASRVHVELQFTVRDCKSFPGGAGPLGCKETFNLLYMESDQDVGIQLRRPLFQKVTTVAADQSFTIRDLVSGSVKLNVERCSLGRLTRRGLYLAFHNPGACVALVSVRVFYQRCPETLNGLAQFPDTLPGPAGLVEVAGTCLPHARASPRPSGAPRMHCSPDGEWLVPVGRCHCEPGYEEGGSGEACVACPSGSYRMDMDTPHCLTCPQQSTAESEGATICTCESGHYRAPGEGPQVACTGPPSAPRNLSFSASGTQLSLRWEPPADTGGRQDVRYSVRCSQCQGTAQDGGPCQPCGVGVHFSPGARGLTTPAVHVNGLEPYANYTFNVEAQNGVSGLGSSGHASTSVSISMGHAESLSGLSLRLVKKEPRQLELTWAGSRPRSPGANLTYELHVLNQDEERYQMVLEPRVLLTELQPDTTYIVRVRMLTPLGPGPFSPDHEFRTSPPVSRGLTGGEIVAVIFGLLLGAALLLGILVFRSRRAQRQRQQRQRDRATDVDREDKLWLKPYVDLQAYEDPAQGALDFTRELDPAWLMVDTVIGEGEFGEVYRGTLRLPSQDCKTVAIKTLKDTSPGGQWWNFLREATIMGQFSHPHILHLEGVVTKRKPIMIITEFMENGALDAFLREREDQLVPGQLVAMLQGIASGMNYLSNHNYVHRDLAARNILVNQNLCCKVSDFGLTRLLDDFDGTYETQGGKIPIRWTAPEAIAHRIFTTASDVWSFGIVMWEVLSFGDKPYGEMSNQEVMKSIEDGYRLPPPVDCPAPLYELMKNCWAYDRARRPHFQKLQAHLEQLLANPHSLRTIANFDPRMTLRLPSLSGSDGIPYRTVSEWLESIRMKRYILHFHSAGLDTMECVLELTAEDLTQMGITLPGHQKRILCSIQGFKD

[50] = target: Tyrosine-protein kinase Lyn (Homo sapiens) (UniProt P07948); assay: Inhibition of LYN A at 1 uM; outline: as §1

- Activity [1]: inactive
SMILES: CCC[C@@H]1O[C@H](CC(=O)OCC)CC2=C1C(=O)c1ccccc1C2=O (racemic)

- Activity [1]: inactive
SMILES: CCC[C@H]1O[C@H](CC(=O)OCC)CC2=C1C(=O)c1ccccc1C2=O (racemic)

- Activity [1]: inactive
SMILES: CCOC(=O)C[C@@H]1CC2=C(C(=O)c3ccccc3C2=O)[C@@H](COCc2ccccc2)O1 (racemic)

- Activity [1]: inactive
SMILES: CCOC(=O)C[C@@H]1CC2=C(C(=O)c3ccccc3C2=O)[C@H](c2ccc(O)cc2)O1 (racemic)

- Activity [1]: inactive
SMILES: CCOC(=O)C[C@@H]1CC2=C(C(=O)c3ccccc3C2=O)[C@H](c2cccc(O)c2)O1 (racemic)

- Activity [1]: inactive
SMILES: CCOC(=O)C[C@@H]1CC2=C(C(=O)c3ccccc3C2=O)[C@@H](c2ccsc2)O1 (stereo in doubt; (+))

- Activity [1]: inactive
SMILES: CCOC(=O)C[C@@H]1CC2=C(C(=O)c3ccccc3C2=O)[C@@H](c2ccsc2)O1 (stereo in doubt; (-))

Second part, the compound before the results:

SMILES: CCOC(=O)C[C@@H]1CC2=C(C(=O)c3ccccc3C2=O)C(C)(C)O1 (racemic)
- Activity [1]: inactive

SMILES: CCOC(=O)C[C@@H]1CC2=C(C(=O)c3ccccc3C2=O)C2(CCCC2)O1 (racemic)
- Activity [1]: inactive

SMILES: CCOC(=O)C[C@@H]1CC2=C(C(=O)c3ccccc3C2=O)[C@H](c2ccc(N)cc2)O1 (racemic)
- Activity [1]: inactive

SMILES: O=C1C[C@H]2O[C@H](c3ccsc3)C3=C(C(=O)c4ccccc4C3=O)[C@H]2O1 (stereo in doubt; (+))
- IC50 [2]: 0.122 µM
- IC50 ([3]; Homo sapiens, MDA-MB-468): 0.3 µM

SMILES: O=C1C[C@H]2O[C@H](c3ccsc3)C3=C(C(=O)c4ccccc4C3=O)[C@H]2O1 (stereo in doubt; (-))
- IC50 [2]: 0.099 µM
- IC50 ([3]; mda-mb-468): 0.41 µM

SMILES: CCC[C@H]1O[C@H](CC(=O)O)CC2=C1C(=O)c1c(O)cccc1C2=O [DEOXYFRENOLICIN]
- IC50 [2]: 0.424 µM
- IC50 ([3]; Homo sapiens, MDA-MB-468): 0.33 µM

SMILES: CCC[C@H]1O[C@@H]2CC(=O)O[C@@H]2C2=C1C(=O)c1c(O)cccc1C2=O [FRENOLICIN B]
- IC50 [2]: 0.198 µM
- IC50 ([3]; Homo sapiens, MDA-MB-468): 0.06 µM

SMILES: C[C@H]1O[C@@H]2CC(=O)O[C@@H]2C2=C1C(=O)c1c(ccc([C@H]3C[C@@H](N(C)C)[C@H](O)[C@@H](C)O3)c1O)C2=O [LACTOQUINOMYCIN]
- IC50 [2]: 0.149 µM
- IC50 ([3]; Homo sapiens, MDA-MB-468): 0.05 µM
- IC50 [4]: 38.5 µM
- IC50 [5]: 30.4 µM
- Activity [6]: inactive
- inhibition [7]: 0%
- inhibition [8]: 92%
- inhibition [9]: 99%
- inhibition [10]: 1%
- inhibition [11]: 2%
- inhibition [12]: 0%
- inhibition [13]: 10%
- inhibition [14]: 6%
- inhibition [15]: 0%
- inhibition [16]: 26%
- inhibition [17]: 5%
- inhibition [18]: 38%
- inhibition [19]: 29%
- inhibition [20]: 4%
- inhibition [21]: 17%
- inhibition [22]: 2%
- inhibition [23]: 41%
- inhibition [24]: 1%
- inhibition [25]: 21%
- inhibition [26]: 0%
- inhibition [27]: 0%
- inhibition [28]: 34%
- inhibition [29]: 6%
- inhibition [30]: 49%
- inhibition [31]: 7%
- inhibition [32]: 14%
- inhibition [33]: 0%
- inhibition [34]: 14%
- inhibition [35]: 15%
- inhibition [36]: 32%
- inhibition [37]: 0%
- inhibition [38]: 0%
- inhibition [39]: 16%
- inhibition [40]: 22%
- inhibition [41]: 12%
- inhibition [42]: 1%
- inhibition [43]: 16%
- inhibition [44]: 20%
- inhibition [45]: 0%
- inhibition [46]: 17%
- inhibition [47]: 2%
- inhibition [48]: 14%
- inhibition [49]: 8%
- inhibition [50]: 3%
